From PMC4518544 (Journal of medicinal chemistry, 2015)
“Also recorded” adds a separate entry of the source. Like-named read-outs stand apart in the source and are kept apart here. Values belong to the compound of their own block, whether it stands above or below them.

Tests used:
Grp94 [1] = target: T1, Grp94 (Canis lupus familiaris, UniProt P41148); assay: FP competition binding assay, Grp94; set-up: species or system Canine; details: for diminished potency for Grp94 on substitution of N3 with C: relative to 18a and 18c; for decrease in affinity for Grp94 of N3-substituted compounds: compared to the N9-series; for Hsp90α/Grp94: ratio of IC50 values, Table 4; for decrease in Grp94 activity on linker substitution: relative to S-linked 9g
TLR9 = TLR9 assay in transfected HEK 293T cells; type: cell-based; details: 24 h treatment
Summary of the method: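 HEK 293T cells were transfected with HA-tagged human TLR9 and split onto chamber slides 24 h later, then treated 24 h at varying concentrations. Cells were fixed (4% paraformaldehyde, 20 min), permeabilized (0.1% Triton X-100, 10 min) and blocked (3% BSA, 30 min). Staining used anti-HA (1:250, 1 h) or normal rabbit IgG, then Cy3 anti-rabbit (1:400), with DAPI mounting. Confocal imaging; fluorescence intensity was normalized to cell number.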

[2] = test system: TNFα production in cells stimulated by LPS; assay: TNFα ELISA, Raw264.7 cells stimulated with LPS; type: cell-based, mouse; details: Hsp90-mediated effect
HER2 = assay: Immunoblotting of HER2 in SKBr3 cells; type: cell-based
Summary of the method: (§1)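 SKBr3 cells were treated 24 h with DMSO or test compound and lysed in RIPA buffer (pH 7.4) with protease inhibitors. Protein was measured by BCA, and 5–50 μg was run on SDS–PAGE and transferred to nitrocellulose. Blots were probed for HER2 (1:500), Hsp70 (1:2500), cleaved PARP (1:2500) and β-actin (1:3000), then HRP secondary, ECL and film, with densitometry. Triplicate experiments.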

[3] = test system: HER2-overexpressing SKBr3 cells; details: cited from earlier work
scanEDGE 97 kinase panel = assay: scanEDGE kinase competition binding panel; details: 10 μM
Summary of the method: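 Competition binding panel. Kinase, biotinylated-ligand streptavidin beads and test compound (from 40× DMSO stocks) were incubated 1 h at room temperature in binding buffer with 6 mM DTT. Beads were washed and eluted 30 min with 0.5 μM free ligand. Eluted kinase was measured by qPCR.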

[4] = test system: IGF-II secretion by differentiated myoblasts; assay: C2C12 differentiation and IGF-II secretion assay; type: cell-based, mouse; details: 24 h treatment
Summary of the method: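 C2C12 mouse myoblasts kept in DMEM with 10% FBS. Differentiation was induced by switching to DMEM with 2% horse serum (36–48 h). After the switch, cells were treated 24 h. Medium was incubated overnight at 4 °C in anti-IGF-II-coated ELISA wells, then detected with biotinylated anti-IGF-II, HRP-streptavidin and TMB. Read at 450 nm and quantified against a recombinant IGF-II standard curve.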

Aqueous solubility = type: physicochemical; details: water
Hsp70 = assay: Immunoblotting of Hsp70 in SKBr3 cells; type: cell-based
Summary of the method: as §1

[5] = test system: CpG induced TNF-α production; assay: TNFα ELISA, Raw264.7 cells stimulated with CpG; type: cell-based, mouse; details: 18 h treatment
Hsp90β = Hsp90β (Homo sapiens, UniProt P08238); assay: FP competition binding assay, Hsp90β
SKBr3 cells = assay: CellTiter-Glo cell viability assay; type: cell-based; details: 100 μM, 72 h
Summary of the method: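 SKBr3 cells were grown in McCoy's 5A with 10% FBS at 37 °C under CO2, then treated 72 h with vehicle or test compound in quadruplicate wells. Viable cells were measured by CellTiter-Glo ATP luminescence. Points are means, n = 4.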

cleaved PARP = assay: Immunoblotting of cleaved PARP in SKBr3 cells; type: cell-based; details: 100 μM
Summary of the method: as §1

Grp94 [6] = target: T1, Grp94; details: cited from earlier work
Hsp90α = Hsp90α (Homo sapiens, UniProt P07900); assay: FP competition binding assay, Hsp90α
Grp94 [7] = details: read-out: Kd for Grp94; cited from earlier work

T1 sequence (P41148 22-804): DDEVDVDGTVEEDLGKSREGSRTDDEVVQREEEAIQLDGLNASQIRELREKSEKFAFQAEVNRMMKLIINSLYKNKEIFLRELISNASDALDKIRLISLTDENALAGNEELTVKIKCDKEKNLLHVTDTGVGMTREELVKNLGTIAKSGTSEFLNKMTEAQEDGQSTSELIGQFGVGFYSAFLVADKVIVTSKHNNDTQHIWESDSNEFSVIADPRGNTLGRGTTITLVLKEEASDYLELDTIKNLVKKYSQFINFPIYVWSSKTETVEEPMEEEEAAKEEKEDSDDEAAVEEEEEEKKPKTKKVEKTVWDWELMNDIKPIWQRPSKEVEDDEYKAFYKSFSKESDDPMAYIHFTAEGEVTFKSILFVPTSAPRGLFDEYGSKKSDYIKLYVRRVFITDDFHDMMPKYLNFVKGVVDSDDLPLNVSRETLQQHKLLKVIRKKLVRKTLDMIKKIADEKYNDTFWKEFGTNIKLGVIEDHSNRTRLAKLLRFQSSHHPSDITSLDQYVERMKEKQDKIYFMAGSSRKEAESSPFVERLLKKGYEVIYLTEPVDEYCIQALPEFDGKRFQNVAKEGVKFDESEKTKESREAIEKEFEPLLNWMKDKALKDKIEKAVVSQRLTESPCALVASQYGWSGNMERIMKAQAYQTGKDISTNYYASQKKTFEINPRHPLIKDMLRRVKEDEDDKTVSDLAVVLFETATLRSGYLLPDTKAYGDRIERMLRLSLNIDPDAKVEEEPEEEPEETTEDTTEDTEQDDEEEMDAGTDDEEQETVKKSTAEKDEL
Chain of Hsp90β (P08238 whole entry): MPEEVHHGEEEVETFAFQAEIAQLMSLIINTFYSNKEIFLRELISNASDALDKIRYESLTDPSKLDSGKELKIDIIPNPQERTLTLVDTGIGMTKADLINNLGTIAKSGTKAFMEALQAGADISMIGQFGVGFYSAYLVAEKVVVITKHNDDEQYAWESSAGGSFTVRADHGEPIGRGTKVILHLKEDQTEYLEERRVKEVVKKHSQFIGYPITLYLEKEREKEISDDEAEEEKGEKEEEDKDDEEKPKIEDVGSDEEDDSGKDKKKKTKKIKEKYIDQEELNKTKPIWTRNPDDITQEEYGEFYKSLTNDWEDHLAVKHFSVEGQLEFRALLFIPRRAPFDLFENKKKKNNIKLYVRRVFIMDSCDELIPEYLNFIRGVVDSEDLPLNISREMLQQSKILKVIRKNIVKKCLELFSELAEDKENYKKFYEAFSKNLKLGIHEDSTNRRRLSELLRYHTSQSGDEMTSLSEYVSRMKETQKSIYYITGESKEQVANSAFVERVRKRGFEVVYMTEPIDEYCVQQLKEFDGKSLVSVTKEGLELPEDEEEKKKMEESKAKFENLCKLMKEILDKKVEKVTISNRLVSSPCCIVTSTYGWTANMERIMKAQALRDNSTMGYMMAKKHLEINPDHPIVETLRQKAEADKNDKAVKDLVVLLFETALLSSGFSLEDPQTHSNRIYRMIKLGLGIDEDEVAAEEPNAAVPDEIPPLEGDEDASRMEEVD

Compound: CC(C)NCCCn1c(Sc2cc(Cl)cc(Cl)c2)nc2c(N)ncnc21 [18c, 8-((3,5-Dichlorophenyl)thio)-9-(3-(isopropylamino)propyl)-9H-purin-6-amine]
expression of TLR9 in the post-ER compartment (TLR9): dose-dependently inhibited
selectivity for Grp94 over Hsp90α/β (Grp94 [1]): > 100 fold
TNFα production in cells stimulated by LPS [2]: lack of activity
steady-state levels of HER2 kinase (HER2; HER2 overexpressing breast cancer cells, 24 h): reduced
growth of SKBr3 cells [3]: growth impairment
interaction with kinase panel (scanEDGE 97 kinase panel): inert
IGF-II secretion by differentiated myoblasts [4]: dose-dependently inhibited
solubility (Aqueous solubility): > 10000 µg/mL
Hsp70 induction (Hsp70; 24 h): no Hsp70 induction; also recorded: did not modulate
CpG induced TNF-α production [5]: dose-dependently inhibited

Compound: C#CCCCn1cnc(N)c2nc(Sc3cc(Cl)ccc3Cl)nc1-2 [9k′, 8-(2,5-Dichlorophenylthio)-3-(pent-4-ynyl)-3H-purin-6-amine]
IC50 (Grp94 [1]): 35.3 ± 5 µM
decrease in affinity for Grp94 of N3-substituted compounds (Grp94 [1]): 10–400 fold

Compound: C#CCCCn1cnc(N)c2nc(Sc3ccccc3OC)nc1-2 [9b′, 8-(2-Methoxyphenylthio)-3-(pent-4-ynyl)-3H-purin-6-amine]
IC50 (Grp94 [1]): > 100 µM

Compound: C#CCCCn1cnc(N)c2nc(Sc3ccc(Cl)cc3Cl)nc1-2 [9g′, 8-(2,4-Dichlorophenylthio)-3-(pent-4-ynyl)-3H-purin-6-amine]
IC50 (Grp94 [1]): 2.37 ± 0.79 µM
decrease in affinity for Grp94 of N3-substituted compounds (Grp94 [1]): 10–400 fold
Hsp90α/Grp94 (Grp94 [1]): >210 µM

Compound: COC(=O)c1c(O)cc(O)c(Cl)c1CCc1nccn1Cc1ccccc1 [compound 3]
HER2 level (HER2; SKBr3 cells, 100 μM): possibly a slight reduction in HER2
effect in SKBr3 cells (HER2; up to 10 μM): no effect
antiproliferative effects against SKBr3 cells [3]: lacked antiproliferative effects
cell viability (SKBr3 cells): cellular toxicity
Hsp70 induction (Hsp70; 100 μM): Hsp70 induction
PARP cleavage (cleaved PARP): minor PARP cleavage

Compound: CN(C)c1cc2c(cc1Sc1nc3c(N)nccc3n1CCNCC(C)(C)C)OCO2 [compound 22]
lower affinity for Grp94 than for Hsp90α or Hsp90β (Grp94 [6]): ~ 6 fold

Compound: C#CCCCn1cnc(N)c2nc(Sc3ccccc3CO)nc1-2 [9c′, (2-(6-Amino-3-(pent-4-ynyl)-3H-purin-8-ylthio)phenyl)methanol]
IC50 (Grp94 [1]): > 100 µM

Compound: C#CCCCn1cnc(N)c2nc(Sc3ccc(OC)cc3OC)nc1-2 [9j′, 8-(2,4-Dimethoxyphenylthio)-3-(pent-4-ynyl)-3H-purin-6-amine]
IC50 (Grp94 [1]): > 100 µM

Compound: C#CCCCn1cnc(N)c2nc(Sc3ccccc3Cl)nc1-2 [9a′, 8-(2-Chlorophenylthio)-3-(pent-4-ynyl)-3H-purin-6-amine]
IC50 (Grp94 [1]): 100 ± 10 µM
decrease in affinity for Grp94 of N3-substituted compounds (Grp94 [1]): 10–400 fold

Compound: C#CCCCn1cnc(N)c2nc(Sc3ccc(C)cc3C)nc1-2 [compound 4, 8-(2,4-Dimethylphenylthio)-3-(pent-4-ynyl)-3H-purin-6-amine]
IC50 (Hsp90α): > 250 µM

Compound: C#CCCCn1cnc(N)c2nc(Sc3ccccc3OC(F)(F)F)nc1-2 [9d′, 3-(Pent-4-ynyl)-8-(2-(trifluoromethoxy)phenylthio)-3H-purin-6-amine]
IC50 (Grp94 [1]): > 100 µM

Compound: 5′-N-ethylcarboxamidoadenosine [NECA]
Kd (Grp94 [7]): 0.2 µM

Compound: CC(C)NCCCn1cnc(N)c2nc(Sc3cc(Cl)cc(Cl)c3)nc1-2 [18c′, 8-((3,5-Dichlorophenyl)thio)-3-(3-(isopropylamino)propyl)-3H-purin-6-amine]
decrease in affinity for Grp94 of N3-substituted compounds (Grp94 [1]): 10–400 fold
Hsp90α/Grp94 (Grp94 [1]): >39 µM

Continued, values first:

diminished potency for Grp94 on substitution of N3 with C (Grp94 [1]): 5–8 fold
Compound: CC(C)NCCCn1c(Sc2cc(Cl)cc(Cl)c2)nc2c(N)nccc21 [18e, 2-((3,5-Dichlorophenyl)thio)-1-(3-(isopropylamino)propyl)-1H-imidazo[4,5-c]pyridin-4-amine]

decrease in affinity for Grp94 of N3-substituted compounds (Grp94 [1]): 10–400 fold
IC50 (Grp94 [1]; read-out: IC50 Grp94, FP competition, Cy3B-GM probe): 100 ± 8 µM
IC50 (Hsp90β; read-out: IC50 Hsp90β, FP competition, Cy3B-GM probe): > 100 µM
Compound: C#CCCCn1cnc(N)c2nc(Sc3cc(Cl)cc(Cl)c3)nc1-2 [9n′, 8-(3,5-Dichlorophenylthio)-3-(pent-4-ynyl)-3H-purin-6-amine]

IC50 (Grp94 [1]): 20 ± 5 µM
decrease in affinity for Grp94 of N3-substituted compounds (Grp94 [1]): 10–400 fold
Hsp90α/Grp94 (Grp94 [1]): >5 µM
Compound: C#CCCCn1cnc(N)c2nc(Sc3c(C)cc(C)cc3C)nc1-2 [9w′, 8-(Mesitylthio)-3-(pent-4-ynyl)-3H-purin-6-amine]

decrease in potency for Grp94 (Grp94 [1]; relative to 9n, chain length five to six carbons): approximately 3 fold
Compound: C#CCCCCn1c(Sc2cc(Cl)cc(Cl)c2)nc2c(N)ncnc21 [13b, 8-((3,5-Dichlorophenyl)thio)-9-(hex-5-yn-1-yl)-9H-purin-6-amine]

decrease in Grp94 activity on linker substitution (Grp94 [1]): ~ 40 fold
Compound: C#CCCCn1c(S(=O)(=O)c2ccc(Cl)cc2Cl)nc2c(N)ncnc21 [14b, 8-((2,4-Dichlorophenyl)sulfonyl)-9-(pent-4-yn-1-yl)-9H-purin-6-amine]

IC50 (Grp94 [1]): > 100 µM
Compound: C#CCCCn1cnc(N)c2nc(Sc3cc(C)cc(C)c3)nc1-2 [9q′, 8-(3,5-Dimethylphenylthio)-3-(pent-4-ynyl)-3H-purin-6-amine]

diminished potency for Grp94 on substitution of N3 with C (Grp94 [1]): 5–8 fold
Compound: CC(C)NCCCn1c(Sc2ccc(Cl)cc2Cl)nc2c(N)nccc21 [18d, 2-((2,4-Dichlorophenyl)thio)-1-(3-(isopropylamino)propyl)-1H-imidazo[4,5-c]pyridin-4-amine]

decrease in Grp94 activity on linker substitution (Grp94 [1]): 4–6 fold
Compound: C#CCCCn1c(Cc2ccc(Cl)cc2Cl)nc2c(N)ncnc21 [14d, 8-(2,4-Dichlorobenzyl)-9-(pent-4-yn-1-yl)-9H-purin-6-amine]

decrease in Grp94 activity on linker substitution (Grp94 [1]): 4–6 fold
Compound: C#CCCCn1c(Oc2ccc(Cl)cc2Cl)nc2c(N)ncnc21 [14c, 8-(2,4-Dichlorophenoxy)-9-(pent-4-yn-1-yl)-9H-purin-6-amine]

IC50 (Grp94 [1]): > 100 µM
IC50 (Hsp90α): > 100 µM
IC50 (Hsp90β): > 100 µM
Compound: C#CCCCn1cnc(N)c2nc(Sc3cc(C(F)(F)F)ccc3Cl)nc1-2 [9m′, 8-(2-Chloro-5-(trifluoromethyl)phenylthio)-3-(pent-4-ynyl)-3H-purin-6-amine]

IC50 (Grp94 [1]): > 100 µM
Compound: C#CCCCn1cnc(N)c2nc(Sc3cc(C)ccc3C)nc1-2 [9l′, 8-(2,5-Dimethylphenylthio)-3-(pent-4-ynyl)-3H-purin-6-amine]

IC50 (Grp94 [1]): 2.08 µM
decrease in affinity for Grp94 of N3-substituted compounds (Grp94 [1]): 10–400 fold
Hsp90α/Grp94 (Grp94 [1]): >48 µM
Compound: C#CCCCn1cnc(N)c2nc(Sc3cc(Cl)c(Cl)cc3Cl)nc1-2 [9v′, 3-(Pent-4-ynyl)-8-(2,4,5-trichlorophenylthio)-3H-purin-6-amine]

loss of affinity for Grp94 compared to PU-H71 (5) (Grp94 [1]): 10 fold
lower affinity for Grp94 compared to Hsp90α (Grp94 [1]): ~ 3 fold
Compound: CC(C)NCCCn1c(Sc2cc3c(cc2N(C)C)OCO3)nc2c(N)ncnc21 [18g]
